Reference: PubChem BioAssay AID602269 (Broad Institute, 2012)
Records with an inconclusive call do not appear. The source made the active and inactive calls.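 The calls were made as follows: active = active in every separate test run, each with half-maximal potency at or below twice its top valid dose; inconclusive = test runs disagree, or a flat partial drop, or poor fit; inactive = inactive in every test run, including signal rising instead.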

Columns and labels:
[1] = tested on: R4-3T3 NIH3T3 HSF-1 GFP / Tet-On RFP fluorescence, 48 h; assay: decrease of heat-induced HSF-1 GFP reporter, dose response, NIH3T3 R4-3T3 cells, GFP/RFP, dry powder (AID 602269)
Procedure, shortened: (§1)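 Material: R4-3T3 mouse NIH3T3 fibroblasts with heat-shock-element GFP and Tet-On RFP reporters. Benchmarks: positive control Didemnin B, 400 nM. Reagent: doxycycline 2 µg/mL final and heat shock. Detection: bottom-read fluorescence, GFP ex 485/em 535 nm, RFP ex 550/em 595 nm. Times: 2 h 42 °C shock, then 48 h 37 °C.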

[2] = as above; conditions: R4-3T3 NIH3T3 HSF-1 GFP / Tet-On RFP fluorescence, 48 h; at 26 µM (top of the series)
Procedure, shortened: as §1

O=C1C=C(NCCN2CCOCC2)C(=O)c2cnccc21
AC50 [1]: 2280 nM

Oc1ccc(Br)cc1/C=N/Nc1ccccn1
AC50 [1]: 994 nM

CCc1ccc(NC(=O)C2C3CCC(O3)C2C(=O)O)cc1 (stereo unspecified)
activity change, negative = inhibition [2]: -14.3% (inactive)

O=C(CCl)N1CCCC1c1ccc2c(c1)OCCO2 (stereo unspecified)
AC50 [1]: 1180 nM

CC(C)(C)C(=O)NC(=S)NNC(=O)c1sc2ccccc2c1Cl
AC50 [1]: 4550 nM

CC1=NNC(=O)/C1=C\c1cn(-c2ccccc2)nc1-c1ccc(Cl)cc1
AC50 [1]: 1270 nM
